We go through 19 molecules from ChEMBL document CHEMBL1134751, “Design and synthesis of ether analogues as potent and selective M2 muscarinic receptor antagonists” (Bioorg Med Chem Lett, 2001).

Test [1] has as its target T1, Muscarinic acetylcholine receptor M2 (Homo sapiens, UniProt P08172).
T1 sequence (P08172 whole entry): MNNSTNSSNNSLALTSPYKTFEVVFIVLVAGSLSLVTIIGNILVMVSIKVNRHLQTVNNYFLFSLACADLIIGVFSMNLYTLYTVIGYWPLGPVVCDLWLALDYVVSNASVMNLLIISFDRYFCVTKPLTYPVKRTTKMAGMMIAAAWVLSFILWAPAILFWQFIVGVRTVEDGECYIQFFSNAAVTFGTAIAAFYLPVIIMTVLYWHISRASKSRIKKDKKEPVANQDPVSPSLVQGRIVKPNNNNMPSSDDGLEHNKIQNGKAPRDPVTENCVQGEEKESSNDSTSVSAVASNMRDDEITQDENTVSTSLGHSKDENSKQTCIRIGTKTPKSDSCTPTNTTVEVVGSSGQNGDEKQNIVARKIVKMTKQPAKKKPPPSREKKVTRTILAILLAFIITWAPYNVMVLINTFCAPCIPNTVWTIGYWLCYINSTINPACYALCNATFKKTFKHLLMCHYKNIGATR
Put plainly: Binding affinity towards Muscarinic acetylcholine receptor M2 stably expressed in CHO-K1 cells using [3H]-QNB as radioligand. Format: cell-based. An outline of the steps: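 Competition binding on membranes of clonal cells expressing receptor at 1–9 pmol/mg protein. Incubated with 180 pM [3H]QNB in 10 mM potassium phosphate pH 7.4 plus 1% DMSO and 0.4% methylcellulose for 120 min at rt to equilibrium. Non-specific binding defined with 0.5 mM atropine, protein set for 700–1500 cpm specific binding, then filtration separation. QNB Kd from saturation with 5–2500 pM [3H]QNB.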

Test [2] addresses Muscarinic acetylcholine receptors; M2 & M3 (Homo sapiens) (UniProt P20309+P08172). Put plainly: Ratio of binding affinity against Muscarinic acetylcholine receptor M3 to that of Muscarinic acetylcholine receptor M2. Format: protein assay.
For test [3], the target named is Muscarinic acetylcholine receptors; M1 & M2 (Homo sapiens) (UniProt P11229+P08172). In words: Ratio of binding affinity against Muscarinic acetylcholine receptor M1 to that of Muscarinic acetylcholine receptor M2. Format: protein assay.
Muscarinic acetylcholine receptors; M1 & M2 (Homo sapiens), sequence (P11229 whole entry, looked up, one chain of several): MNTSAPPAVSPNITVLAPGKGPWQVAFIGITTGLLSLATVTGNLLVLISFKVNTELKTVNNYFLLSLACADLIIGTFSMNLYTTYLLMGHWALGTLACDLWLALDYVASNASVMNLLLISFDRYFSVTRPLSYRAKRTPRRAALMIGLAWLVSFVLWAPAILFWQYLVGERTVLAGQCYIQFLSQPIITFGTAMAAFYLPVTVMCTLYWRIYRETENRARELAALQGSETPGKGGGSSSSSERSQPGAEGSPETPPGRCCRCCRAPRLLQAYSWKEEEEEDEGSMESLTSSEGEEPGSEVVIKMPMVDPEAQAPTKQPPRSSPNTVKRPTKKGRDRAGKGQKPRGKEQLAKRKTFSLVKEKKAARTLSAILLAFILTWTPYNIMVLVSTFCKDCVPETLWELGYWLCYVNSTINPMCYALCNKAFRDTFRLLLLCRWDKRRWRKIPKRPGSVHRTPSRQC
For test [4], the target named is T2, Muscarinic acetylcholine receptor M2 (Homo sapiens) (UniProt P08172).
T2 sequence (whole entry): T1 sequence (P08172 whole entry)
In words: Ratio of binding affinity against Muscarinic acetylcholine receptor M4 to that of Muscarinic acetylcholine receptor M2.

Test [5] addresses T2, Muscarinic acetylcholine receptor M2 (Homo sapiens). In words: Ratio of binding affinity against Muscarinic acetylcholine receptor M5 to that of Muscarinic acetylcholine receptor M2.

Broadly, the Ki is the dissociation constant of the complex between target and ligand, obtained from inhibition or displacement. A low value points to higher affinity.

On to `O=S(=O)(c1ccc(OC2CCN(C3CCN(S(=O)(=O)Cc4ccccc4)CC3)CC2)cc1)c1ccc2c(c1)OCO2`, for which the Ki in test [1] amounted to 15 nM. Also, the Ratio amounted to 12 in test [2], 19 in test [3], 4 in test [4] and 1 in test [5].

`CCCCS(=O)(=O)N1CCC(N2CCC(Oc3ccc(S(=O)(=O)c4ccc5c(c4)OCO5)cc3)CC2)CC1` had a Ki in test [1] of 6.9 nM. Also, the Ratio in test [2] came out at 50; in test [3], 35; in test [4] it was 4; in test [5], 35.

On to `CCCS(=O)(=O)N1CCC(N2CCC(Oc3ccc(S(=O)(=O)c4ccc5c(c4)OCO5)cc3)CC2)CC1`, for which the Ki in test [1] amounted to 1.6 nM. Besides, the Ratio in test [2] is 46; in test [3] it was 58; in test [4], 25; in test [5], 39.

Consider `O=C(c1ccccc1)N1CCC(N2CCC(Oc3ccc(S(=O)(=O)c4ccc5c(c4)OCO5)cc3)CC2)CC1`, for which the Ki in test [1] amounted to 1.6 nM. In addition, the Ratio was found to be 6 in test [2], 18 in test [3], 6 in test [4] and 15 in test [5].

With `CCOCC(=O)N1CCC(N2CCC(Oc3ccc(S(=O)(=O)c4ccc5c(c4)OCO5)cc3)CC2)CC1`, the Ki in test [1] was found to be 17.9 nM. Moreover, the Ratio came to 5 in test [2], 6 in test [3], 2 in test [4] and 13 in test [5].

Regarding `CC(C)S(=O)(=O)N1CCC(N2CCC(Oc3ccc(S(=O)(=O)c4ccc5c(c4)OCO5)cc3)CC2)CC1`, in test [1], the inhibitory constant (Ki) amounted to 14 nM. Also, the Ratio was found to be 2 in test [2], 10 in test [3], 2 in test [4] and 16 in test [5].

Molecule `CC(C)OC(=O)N1CCC(N2CCC(Oc3ccc(S(=O)(=O)c4ccc5c(c4)OCO5)cc3)CC2)CC1` came in with a Ki in test [1] of 3.2 nM. In addition, the Ratio in test [2] worked out at 19; in test [3], 59; in test [4], 7; in test [5], 10.

Consider `O=C(c1ccnc2ccccc12)N1CCC(N2CCC(Oc3ccc(S(=O)(=O)c4ccc5c(c4)OCO5)cc3)CC2)CC1`, for which, in test [1], the Ki worked out at 1 nM. In addition, the Ratio in test [2] came to 117; in test [3], 140; in test [4], 18; in test [5], 1480.

In the case of `CCCS(=O)(=O)N1CCC(N2CCC(Oc3ccc(S(=O)(=O)c4ccc(OC)cc4)cc3)CC2)CC1`, the Ki in test [1] turned out to be 139 nM.

In turn, `O=C(c1cccc2ccccc12)N1CCC(N2CCC(Oc3ccc(S(=O)(=O)c4ccc5c(c4)OCO5)cc3)CC2)CC1` had a Ki in test [1] of 0.5 nM. Further, the Ratio in test [2] came to 216; in test [3], 357; in test [4] it was 28; in test [5], 50.

In test [1], `CCOC(=O)N1CCC(N2CCC(Oc3ccc(S(=O)(=O)c4ccc5c(c4)OCO5)cc3)CC2)CC1` had a Ki of 6 nM. For the same molecule, the Ratio in test [3] came to 4.

Take `O=C(Oc1ccccc1)N1CCC(N2CCC(Oc3ccc(S(=O)(=O)c4ccc5c(c4)OCO5)cc3)CC2)CC1`: the affinity in test [1], expressed as Ki, was 1.1 nM. The Ratio turned out to be 61 in test [2], 48 in test [3], 11 in test [4] and 69 in test [5].

Consider `O=C(c1cccc2ncccc12)N1CCC(N2CCC(Oc3ccc(S(=O)(=O)c4ccc5c(c4)OCO5)cc3)CC2)CC1`, for which the affinity in test [1], expressed as Ki, was 0.5 nM. The Ratio turned out to be 124 in test [2], 233 in test [3], 21 in test [4] and 64 in test [5].

Consider `O=C(c1cccc2cccnc12)N1CCC(N2CCC(Oc3ccc(S(=O)(=O)c4ccc5c(c4)OCO5)cc3)CC2)CC1`, for which the Ki in test [1] is 12 nM. The Ratio in test [2] turned out to be 10; in test [3] it was 9; in test [4], 2; in test [5] it was 4.

`CCS(=O)(=O)N1CCC(N2CCC(Oc3ccc(S(=O)(=O)c4ccc5c(c4)OCO5)cc3)CC2)CC1` had a Ki in test [1] of 2 nM. For the same molecule, the Ratio is 122 in test [2], 49 in test [3], 12 in test [4] and 46 in test [5].

`O=S(=O)(c1ccc(OC2CCN(C3CCN(S(=O)(=O)c4cccc5ccccc45)CC3)CC2)cc1)c1ccc2c(c1)OCO2` gave a Ki in test [1] of 34.7 nM. Besides, the Ratio was determined as 8 in test [2], 2 in test [3], 1 in test [4] and 4 in test [5].

`O=C(COc1ccccc1)N1CCC(N2CCC(Oc3ccc(S(=O)(=O)c4ccc5c(c4)OCO5)cc3)CC2)CC1` displayed a Ki in test [1] of 59.5 nM. The Ratio was determined as 5 in test [2], 8 in test [3], 3 in test [4] and 13 in test [5].

In turn, `Cc1ccsc1C(=O)N1CCC(N2CCC(Oc3ccc(S(=O)(=O)c4ccc5c(c4)OCO5)cc3)CC2)CC1` showed a Ki in test [1] of 0.2 nM. In addition, the Ratio was 109 in test [2], 234 in test [3], 23 in test [4] and 196 in test [5].

As for `Cc1cccc(C(=O)N2CCC(N3CCC(Oc4ccc(S(=O)(=O)c5ccc6c(c5)OCO6)cc4)CC3)CC2)c1C`, the inhibition constant Ki in test [1] was 0.4 nM. The Ratio in test [2] was determined as 132; in test [3] it was 155; in test [4], 31; in test [5] it was 56.
